High-throughput results from PubChem.
LYPLA1 counter: LYPLA1 (human) inhibition in PME1 counter-screen; O75608; recombinant LYPLA1, FP-Rh probe fluorescence polarization; inhibition, % at 5.9 µM; 320,000 tested, 0.16% active;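 active = inhibition above the mean of all tested compounds plus 3 SD, set per campaign, cut at about 14% in these data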;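 also: inhibitors block serine hydrolase probe labeling of LYPLA1 so polarization falls; 0% = enzyme with DMSO and 100% = wells lacking LYPLA1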
LYPLA2 inh: LYPLA2 (human) inhibition in PME1 counter-screen; O95372; recombinant LYPLA2, FP-Rh probe fluorescence polarization; inhibition, % at 5.9 µM; 320,000 tested, 0.38% active; AID 2177;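 active = inhibition above the screen-wide mean plus 3 SD, limit set per campaign, cut at about 26% in these data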;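 also: 0% = LYPLA2 with DMSO and 100% = wells lacking LYPLA2 enzyme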
procasp3 activ: procaspase-3 (human) activation | P42574 | activation, % at 8.5 µM | 330,000 tested, 0.11% active | recombinant procaspase-3 D3A, Ac-DEVD-pNA absorbance 405 nm;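 active = activation above the mean of all tested compounds plus 3 SD, cut at about 21% in these data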;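 also: 0% = DMSO alone and 100% = DMSO wells spiked with extra 5 µM PC-3 D3A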
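Compound: 8.5 µM single point, 0.8% DMSO / Material: Autoprocessing-dead procaspase-3 D3A mutant enzyme / Timing: 1 h preincubation plus 2 h reaction at 25 °C / Medium: Zinc-free HEPES/NaCl buffer with 0.01% Triton X-100 at pH 7.4 / Technique: 405 nm absorbance of p-nitroaniline, reads at 0 and 120 min / Repeats: one well per compound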
procasp7 counter: activates human procaspase-7, counter-screen for procaspase-3 activators; 330,000 tested, 0.093% active; P55210; activation, % at 8.5 µM; recombinant procaspase-7, Ac-DEVD-pNA absorbance 405 nm; D23A/D198A/D206A triple mutant, cannot self-cleave; scale: DMSO 0, 5 µM enzyme 100;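 active = percent activation above the screen-wide mean plus 3 SD, cut at about 25% in these data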
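Assay system: Uncleavable procaspase-7 mutant enzyme / Input: 2 µM procaspase-7 mutant as dispensed / Dosing: single nominal 8.5 µM compound dose, 0.8% DMSO final / Timing: 1 h enzyme–compound preincubation and 2 h substrate reaction, both 25 °C / Detection: p-Nitroaniline absorbance at 405 nm, read at 0 and 120 min / Replication: singlicate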
PREPL inh: human PREPL enzyme inhibition; Q4J6C6; inhibition, % at 5.96 µM; 320,000 tested, 0.68% active; recombinant PREPL, fluorescence polarization activity-based probe; in the data active = inhibition above about 43%;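 also: 0% = enzyme with DMSO and 100% = wells lacking enzyme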
Target sequence (Q4J6C6 whole entry, looked up): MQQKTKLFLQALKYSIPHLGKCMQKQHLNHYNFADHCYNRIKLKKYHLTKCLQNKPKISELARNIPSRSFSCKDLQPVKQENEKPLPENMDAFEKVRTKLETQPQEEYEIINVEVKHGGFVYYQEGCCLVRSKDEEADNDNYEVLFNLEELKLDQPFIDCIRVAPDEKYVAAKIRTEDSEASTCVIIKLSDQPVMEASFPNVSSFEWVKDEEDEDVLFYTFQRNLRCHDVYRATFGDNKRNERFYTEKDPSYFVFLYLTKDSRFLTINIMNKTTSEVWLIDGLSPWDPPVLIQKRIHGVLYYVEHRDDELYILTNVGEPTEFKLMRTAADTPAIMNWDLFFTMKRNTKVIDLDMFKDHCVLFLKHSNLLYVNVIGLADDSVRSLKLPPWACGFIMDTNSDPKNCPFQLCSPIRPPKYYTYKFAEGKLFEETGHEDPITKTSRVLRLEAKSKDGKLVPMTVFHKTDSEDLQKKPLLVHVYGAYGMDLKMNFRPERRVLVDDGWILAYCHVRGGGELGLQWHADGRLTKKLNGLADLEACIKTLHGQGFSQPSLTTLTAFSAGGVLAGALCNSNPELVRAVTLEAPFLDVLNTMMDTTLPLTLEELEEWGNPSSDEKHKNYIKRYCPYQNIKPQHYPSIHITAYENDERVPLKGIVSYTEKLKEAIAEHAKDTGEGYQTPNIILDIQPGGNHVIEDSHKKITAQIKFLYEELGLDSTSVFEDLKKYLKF
PC3 dual counter: activates human procaspase-3, dual activator counter-screen; shares compounds with procasp7 counter; recombinant PC-3 D3A, Ac-DEVD-pNA absorbance 405 nm; aspartates 9, 28, 175 changed to alanine; 100% = enzyme control; activation, % at 8.5 µM; 290 tested, under 10 active;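 active = mean percent activation across triplicates above a set limit taken from the earlier primary procaspase-3 screen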;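 also: 0% = DMSO wells and 100% = DMSO wells with 5 µM added PC-3 D3A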
PC7 dual conf: procaspase-7 (human) activation, dual activator confirmation; shares compounds with procasp7 counter; recombinant procaspase-7, Ac-DEVD-pNA absorbance 405 nm; D23A/D198A/D206A mutant that cannot self-cleave; activation, % at 8.5 µM; 290 tested, under 10 active;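 active = mean activation above a set limit carried over from the earlier primary screen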;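 also: 0% = DMSO only and 100% = DMSO with added 5 µM PC-7 enzyme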
* marks the source's active call; other numbers are inactive results; . = no result given. Shown are actives, neighbours in structure and some others; about 1% of the full set was active somewhere.

SMILES	LYPLA1 counter	LYPLA2 inh	procasp3 activ	procasp7 counter	PREPL inh	PC3 dual counter	PC7 dual conf
CCc1ccc(-n2nc3cc(C)c(N)cc3n2)cc1	-2	1	35*	28*	8	-30	-35
O=C1N[C@@H](Cc2c[nH]c3ccccc23)COC(=O)[C@H](Cc2ccc(F)cc2)C/C=C\C[C@@H]1CC(=O)N(CCO)Cc1ccccc1	.	.	1	9	32	.	.
NC(=O)c1nsc(C(=O)N(c2ccccc2)C(C(=O)NCc2ccc(F)cc2)c2ccc(O)cc2)c1N (stereo not given)	-5	-9	-76	157*	16	-30	-36
COCCNC(=S)N1CCN(c2cccc(C)c2C)CC1	0	4	-5	-5	0	.	.
CN(CCCC(=O)NCc1ccc2c(c1)OCO2)S(=O)(=O)c1ccc([N+](=O)[O-])cc1	5	8	6	0	5	.	.
Cn1nc(C(=O)NNC(=O)c2cccc(Cl)c2)c2ccccc2c1=O	.	.	10	26*	-8	2	-1
COc1cc(/C=C2\CC/C(=C\c3cc(OC)c(OC)c(OC)c3)C2=O)cc(OC)c1OC	-1	-2	2	1	9	.	.
Fc1ccc(C2CC(c3ccco3)=NN2c2ccccc2)cc1 (stereo not given)	1	7	32*	36*	4	-29	-36
COc1ccc(/C=C2\OC(=O)c3c(OC)cccc32)cc1OC	7	7	-19	89*	14	-27	-35
CCC(C)NC(=O)CSc1ccc(NC(C)=O)cc1 (stereo not given)	0	-3	-4	39*	-4	2	7
